PMC4697833 (Bioorganic & medicinal chemistry, 2015)
Read-outs that look alike come from different tables or passages of the source. Values belong to the molecule of their own block, whether it stands above or below them.

Columns and labels:
[1] = test system: TEX cells; assay: Methylcellulose clonal growth assay with TEX cells; type: cell-based, human; conditions: 11 d growth on methylcellulose
In short: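 TEX cells were suspended in methylcellulose medium with penicillin (100 I.U./mL) and streptomycin (100 µg/mL) at a final 1.2 × 10⁴ cells/mL, i.e. 6,000 cells/well. Test compound, diluted in TEX medium, or DMSO (0.05%, control) was added. Cells were plated as technical triplicates and grown 11 d at 37 °C, 5% CO₂. Two people counted colonies independently at 10X. Values are the mean of 3 biological replicates ± S.D., with unpaired t-tests against DMSO.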

[2] = Measured LogD7.4; type: physicochemical; conditions: pH 7.4
In short: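 LogD at pH 7.4 was determined experimentally by liquid-liquid distribution chromatography, run by a contract analytical lab. Each value is the average of two measurements. The assay's measurable range is 1–5 log units.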

[3] = test system: murine AML cell line B117H (cytarabine-resistant); assay: Murine cytotoxicity assay, B117H; type: cell-based; conditions: Mus musculus, read-out: Growth inhibitory activity (IC50) B117H
In short: (§1)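 Murine AML lines were used: B117P and B140P from BXH-2 mice, which develop leukemia from an endogenous murine leukemia virus, and their counterparts B117H and B140H. Cells per well were 25,000 (B117P), 28,000 (B117H), 36,000 (B140P) and 44,000 (B140H) in 96-well format. IC50 values are mean ± S.D. from biological triplicate.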

[4] = test system: murine AML cell line B140P; assay: Murine cytotoxicity assay, B140P; type: cell-based; conditions: Mus musculus, read-out: Growth inhibitory activity (IC50) B140P
In short: as §1

[5] = test system: TEX cells; assay: Intracellular ROS induction; type: cell-based, human; conditions: 30 min
In short: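 TEX cells were seeded at 5 × 10⁵ cells/mL and incubated overnight at 37 °C, 5% CO₂. They were then exposed to test compound at 25 or 100 µM, with H₂O₂ 100 µM as positive control. CellROX Green (5 µM final) was added at once, followed by 30 min at 37 °C. Cells were washed twice in FACS buffer and 5 × 10⁴ events recorded. Median fluorescence was normalized to untreated control. Runs were in quadruplicate (H₂O₂ triplicate); mean ± S.D.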

[6] = test system: CD34+CD38− TEX cells; assay: Flow cytometry viability of CD34+CD38− TEX cells; type: cell-based; conditions: Homo sapiens, 12 h, read-out: cell viability of CD34+CD38− TEX cells
In short: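 TEX cells at 1 × 10⁶ cells/mL were dosed for 12 h at 37 °C, 20% O₂, 5% CO₂ (final DMSO 0.03% v/v). Test compound was given at 25, 15 or 2.5 µM; the doxorubicin reference at 2.5, 0.5 or 0.05 µM. Cells were stained for CD34/CD38 (10 min, 4 °C), then Annexin V-FITC/7-AAD (10 min, RT, dark). Over 5 × 10⁴ events were collected. Viable cells were double-negative. Values are mean ± S.D. of 3–5 biological replicates; unpaired t-test versus untreated.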

[7] = test system: murine AML cell line B117P; assay: Murine cytotoxicity assay, B117P; type: cell-based; conditions: Mus musculus, read-out: Growth inhibitory activity (IC50) B117P
In short: as §1

[8] = test system: total bone marrow cell population; assay: Flow cytometry viability of total bone marrow cells; type: cell-based, human; conditions: 25 µM, 12 h
In short: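 Cells were plated at 1 × 10⁶ cells/mL with test compound (25 µM) or doxorubicin (0.5 µM) for 12 h (final DMSO 0.03%). Staining was CD34/CD38, then Annexin V/7-AAD, with over 5 × 10⁴ events. Viability is the unstained fraction, mean ± S.D. of n ≥ 3; unpaired t-tests.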

[9] = test system: MCF-7 (breast adenocarcinoma); assay: Alamar blue cytotoxicity assay, MCF-7; type: cell-based, human
In short: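 MCF-7 cells were grown in MEM with 10% FBS, bovine insulin 0.01 mg/mL, penicillin and streptomycin at 37 °C in 5% CO₂. They were detached with trypsin-EDTA or TrypLE and seeded at 5,000 cells/well 24 h before dosing. Readout was Alamar blue reduction. IC50 is mean ± S.D. from n ≥ 3 biological replicates.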

[10] = test system: CCRF-CEM (acute lymphoblastic leukemia); assay: Alamar blue cytotoxicity assay, CCRF-CEM; type: cell-based, human; conditions: read-out: Growth inhibitory activity (IC50) CCRF-CEM
In short: (§2)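 Suspension cells (CCRF-CEM; TEX in IMDM with L-glutamine, 15% FBS, SCF 20 ng/mL, IL-3 2 ng/mL, penicillin/streptomycin) were seeded at 10,000 cells/well 24 h before compound addition. Cultures were kept at 37 °C in humidified 5% CO₂. Viability was read with Alamar blue. IC50 is mean ± S.D. of n ≥ 3 biological replicates.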

[11] = test system: HL-60 (acute promyelocytic leukemia); assay: Alamar blue cytotoxicity assay, HL-60; type: cell-based, human
[12] = test system: U-87 MG (glioblastoma multiforme); assay: Alamar blue cytotoxicity assay, U-87 MG; type: cell-based, human; conditions: read-out: Growth inhibitory activity (IC50) U-87 MG
[13] = test system: murine AML cell line B140H (cytarabine-resistant); assay: Murine cytotoxicity assay, B140H; type: cell-based; conditions: Mus musculus, read-out: Growth inhibitory activity (IC50) B140H
In short: as §1

[14] = test system: DU-145 (prostate cancer); assay: Alamar blue cytotoxicity assay, DU-145; type: cell-based, human
[15] = test system: GBM6 (glioblastoma multiforme); assay: Alamar blue cytotoxicity assay, GBM6; type: cell-based, human
[16] = test system: TEX cells; assay: Alamar blue cytotoxicity assay, TEX; type: cell-based, human; conditions: Homo sapiens, 48 h, read-out: Growth inhibitory activity (IC50) TEX
In short: as §2

[17] = test system: NCI/ADR-RES (ovarian cancer; adriamycin-resistant); assay: Alamar blue cytotoxicity assay, NCI/ADR-RES; type: cell-based, human; conditions: read-out: Growth inhibitory activity (IC50) NCI/ADR-RES; mean ± S.D.
In short: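 Adherent NCI/ADR-RES cells were seeded at 5,000 cells/well 24 h prior to compound treatment and kept at 37 °C, 5% CO₂. Growth was measured by Alamar blue. IC50 values are mean ± S.D. over n ≥ 3 biological replicates.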

[18] = cited from earlier work
[19] = canine, oral dosing 100 mg/kg; cited from earlier work
[20] = test system: mice; conditions: continuous oral dosing 100 mg/kg daily for over four weeks; cited from earlier work
[21] = mice, oral dosing 100 mg/kg; cited from earlier work
[22] = Homo sapiens, MCF7, read-out: Growth inhibitory activity (IC50) MCF-7
[23] = Homo sapiens, HL-60, read-out: Growth inhibitory activity (IC50) HL-60
[24] = Homo sapiens, DU-145, read-out: Growth inhibitory activity (IC50) DU-145
[25] = Homo sapiens, GBM6, read-out: Growth inhibitory activity (IC50) GBM6
[26] = read-out: Growth inhibitory activity (IC50) MCF-7, mean ± S.D.
[27] = read-out: Growth inhibitory activity (IC50) HL-60, mean ± S.D.
[28] = read-out: Growth inhibitory activity (IC50) DU-145, mean ± S.D.

Compound: Nc1ccn([C@@H]2O[C@H](CO)[C@@H](O)[C@@H]2O)c(=O)n1 [AraC, cytarabine]
Colonies (mean number ± S.D.) ([1]; 0.1 µM): 2.6 ± 1.0

Compound: C/C1=C\CC[C@@]2(C)O[C@@H]2[C@H]2OC(=O)[C@@H](CN(C)C)[C@@H]2CC1.O=C(O)/C=C/C(=O)O [DMAPT, dimethylamino-parthenolide fumarate]
increase of water solubility versus PTL [18]: ~ 1000 fold
IC50 [17]: 12.3 ± 2.7 µM
Cmax [19]: 61 µM
IC50 [9, 26]: 10.4 ± 1.2 µM
IC50 ([10]; mean ± S.D.): 1.9 ± 0.4 µM
IC50 [11, 27]: 7.1 ± 0.4 µM
toxicity to mice [20]: no measurable toxicity
IC50 [14, 28]: 8.4 ± 4.5 µM
Cmax [21]: 25 µM

The next lines start with results.

chromatographic logD [2]: 2.9
Compound: C=C1C(=O)O[C@@H]2/C=C(\C)CC/C=C(\C)CC[C@@H]12 [CTL, Costunolide]
IC50 [3]: 4.8 ± 0.7 µM
IC50 [4]: 3.6 ± 1.2 µM
induction of intracellular ROS (MFI normalized to untreated control) ([5]; 100 µM): 2.2 fold
viability at 25 µM [6]: 1 to 10%
IC50 [7]: 3.5 ± 0.4 µM
reduction in total BM viability [8]: 22–26%
IC50 [9, 22]: 17.5 ± 3.7 µM
IC50 ([10]; Homo sapiens, CCRF-CEM): 2.3 ± 0.2 µM
IC50 [11, 23]: 13 ± 0.2 µM
IC50 ([12]; Homo sapiens, U-87 MG): 9.6 ± 0.8 µM
Colonies (mean number ± S.D.) ([1]; 2.5 µM): 6.9 ± 3.6
Colonies (mean number ± S.D.) ([1]; 15 µM, N.D. = clonal growth not detected): 5.6 ± 4.7
IC50 [13]: 2.8 ± 0.7 µM
IC50 [14, 24]: 7.7 ± 2.8 µM
IC50 [15, 25]: 7 ± 1.8 µM
IC50 [16]: 4.9 ± 0.4 µM

chromatographic logD [2]: 2.18
Compound: C=C1C(=O)O[C@H]2[C@H]1CCC(C)=C1CC[C@@](C)(O)[C@@H]12 [Compound 1, Micheliolide]
IC50 [3]: 8.8 ± 1.7 µM
IC50 [4]: 10 ± 0.4 µM
induction of intracellular ROS (MFI normalized to untreated control) ([5]; 25 µM): 1.7 fold
induction of intracellular ROS (MFI normalized to untreated control) ([5]; 100 µM): 2.9 fold
viability at 25 µM [6]: 1 to 10%
IC50 [7]: 6.4 ± 1 µM
reduction in total BM viability [8]: 22–26%
IC50 [9, 22]: 9.6 ± 1 µM
IC50 ([10]; Homo sapiens, CCRF-CEM): 2.7 ± 1.1 µM
IC50 [11, 23]: 9.2 ± 2.2 µM
IC50 ([12]; Homo sapiens, U-87 MG): 17.8 ± 5 µM
Colonies (mean number ± S.D.) ([1]; 2.5 µM): 4.2 ± 2.5
IC50 [13]: 9.3 ± 1.5 µM
IC50 [14, 24]: 14.8 ± 4 µM
IC50 [15, 25]: 8.5 ± 0.7 µM
IC50 [16]: 2.7 ± 0.4 µM

LogD7.4 ([2]; average of two measurements): 2.00
Compound: C=C1C(=O)OC2C1CCC(C)=CCCC1(C)OC21 (stereo not drawn) [Compound 2, cis-PTL]
IC50 [17]: 9.4 ± 2.1 µM
IC50 [9, 26]: 7.5 ± 0.8 µM
IC50 ([10]; mean ± S.D.): 2.2 ± 1 µM
IC50 [11, 27]: 8 ± 1.1 µM
IC50 ([12]; mean ± S.D.): 9.1 ± 4.4 µM
IC50 [14, 28]: 6 ± 4.2 µM
IC50 ([15]; read-out: Growth inhibitory activity (IC50) GBM6, mean ± S.D.): 3.3 ± 0.8 µM
